Results: ChEMBL document CHEMBL3867462, “Synthesis and in vitro antikinetoplastid activity of polyamine-hydroxybenzotriazole conjugates” (Bioorg Med Chem, 2017)

Experiments:
[1] = Cytotoxicity against mouse RAW264.7 cells assessed as cell growth inhibition after 72 hrs by Alamar blue dye-based assay; format: toxicity
How it was run: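 RAW 264.7 cells in DMEM with 10% heat-inactivated FBS were seeded at 5×10³ cells/well and incubated 24 h at 37 °C, 5% CO2. The medium was then replaced with fresh DMEM containing compound.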

[2] = Selectivity index, ratio of CC50 for mouse RAW 264.7 cells to IC50 for Leishmania donovani LV9 intramacrophage amastigotes infected in mouse RAW 264.7 cells; format: functional
How it was run: (§1)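 Selectivity index is the CC50 on RAW 264.7 cells divided by the IC50 on the parasite.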

[3] = system: Leishmania donovani; assay: Antileishmanial against of Leishmania donovani LV9 intramacrophage amastigotes infected in mouse RAW 264.7 cells after 48 hrs by SYBR1 green-based qPCR analysis; format: functional, cell-based; details: LV9, RAW264.7, 48 h
[4] = Selectivity index, ratio of CC50 for mouse RAW 264.7 cells to IC50 for Trypanosoma brucei gambiense FeoITMAP/1893 trypomastigotes; format: functional; how it was run: as §1
[5] = system: Trypanosoma brucei gambiense; assay: Antitrypanosomal against bloostream forms of Trypanosoma brucei gambiense FeoITMAP/1893 trypomastigotes after 72 hrs in the dark by resazurin assay; format: functional; details: FeoITMAP/1893, 72 h
How it was run: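 Bloodstream trypanosomes were seeded at 4×10⁴/mL with compound dilutions in supplemented medium containing NaHCO3, hypoxanthine, bathocuproine, thymidine and 2-mercaptoethanol. Incubation was 72 h.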

[6] = system: Leishmania donovani; assay: Antileishmanial against of Leishmania donovani LV9 axenic amastigotes after 72 hrs by SYBR1 green-based qPCR analysis; format: functional; details: LV9, 72 h
How it was run: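 Axenic amastigotes were grown at 37 °C under 5% CO2, in medium at pH 5.5 containing glucose, glutamine, trypticase peptone, haemin and 20% FBS. Parasite load was read by SYBR green I fluorescence in a qPCR instrument and converted against a standard range of known parasite densities.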

[7] = Selectivity index, ratio of CC50 for mouse RAW 264.7 cells to IC50 for Leishmania donovani LV9 axenic amastigotes; format: functional; how it was run: as §1
[8] = Mixed-type inhibition of Trypanosoma brucei TryR assessed as enzyme-inhibitor complex using TS2 as substrate in presence of NADPH by Lineweaver-Burk plot analysis
How it was run: (§2)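 Recombinant T. brucei TryR activity was followed as NADPH consumption at 340 nm with TS2 concentration varied, at 0, 10 and 40 µM inhibitor. Inhibition type and inhibitor constant were derived from Lineweaver–Burk plots.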

[9] = Mixed-type inhibition of Trypanosoma brucei TryR assessed as enzyme-substrate-inhibitor complex using TS2 as substrate in presence of NADPH by Lineweaver-Burk plot analysis; how it was run: as §2
[10] = system: Trypanosoma brucei; assay: Inhibition of Trypanosoma brucei TryR using TS2 as substrate at 40 uM in presence of NADPH by spectrophotometric analysis
How it was run: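 Recombinant T. brucei TryR was screened with inhibitor at 40 µM in assay buffer containing 5% DMSO, at 40 or 100 µM TS2. Activity was followed as NADPH consumption at 340 nm and reported as percent inhibition against DMSO-matched controls.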

SMILES	IC50 [3]	IC50 [5]	IC50 [6]	Ki [8]	Ki [9]	inhibition [10]	CC50 at 72 h [1]	Ratio CC50/IC50 [2]	Ratio CC50/IC50 [4]	Ratio CC50/IC50 [7]
CC(C)(C)OC(=O)NCCCNC(=O)COn1nnc2ccccc21	56.7 µM	28.8 µM	> 100 µM				> 100 µM	2	3	
Cl.Cl.NCCCCNCCCNC(=O)COn1nnc2ccccc21	> 100 µM	72 µM	> 100 µM	6.7 µM	16.8 µM	80%	> 100 µM		1	1.5
CC(C)(C)OC(=O)NCCCCNC(=O)COn1nnc2ccccc21	> 100 µM	> 100 µM	> 100 µM				> 100 µM			
CCCCCCCCCCCCCCCCOP(=O)([O-])OCC[N+](C)(C)C [MILTEFOSINE]	1.5 µM		1.9 µM				> 100 µM			
Cl.NCCCCNC(=O)COn1nnc2ccccc21	> 100 µM	9.5 µM	> 100 µM				> 100 µM		11	
CC(C)(C)OC(=O)NCCCN(CCCCN(CCCNC(=O)COn1nnc2ccccc21)C(=O)OC(C)(C)C)C(=O)OC(C)(C)C	34.7 µM	3.5 µM	27 µM				37.4 µM	1	10	1.4
Cl.Cl.Cl.NCCCNCCCCNCCCNC(=O)COn1nnc2ccccc21	38.6 µM	13.8 µM	10.9 µM				> 100 µM	3	7	9
Cl.Cl.NCCCNCCCCNC(=O)COn1nnc2ccccc21	> 100 µM	38.7 µM	> 100 µM				> 100 µM		3	9
Cl.Cl.NCCCCN(CCCN)C(=O)COn1nnc2ccccc21	23.4 µM	25.3 µM	> 100 µM				> 100 µM	4	4	
Cl.NCCCNC(=O)COn1nnc2ccccc21	29.5 µM	> 100 µM	> 100 µM				> 100 µM	3		
O=C(O)COn1nnc2ccccc21	> 100 µM	> 100 µM	> 100 µM				> 100 µM			

More lines, in order of falling IC50 [5], values ahead:

IC50 [3]	IC50 [5]	IC50 [6]	Ki [8]	Ki [9]	inhibition [10]	SMILES	CC50 at 72 h [1]	Ratio CC50/IC50 [2]	Ratio CC50/IC50 [4]	Ratio CC50/IC50 [7]
> 100 µM	3.3 µM	8.3 µM				NCCCCNCCCN [SPERMIDINE]	> 100 µM		29	12
3.1 µM	3.2 µM	11.5 µM				CC(C)(C)OC(=O)NCCCCN(CCCNC(=O)OC(C)(C)C)C(=O)COn1nnc2ccccc21	12.5 µM	4	4	1
41.4 µM	2 µM	> 100 µM				CC(C)(C)OC(=O)NCCCN(CCCCNC(=O)COn1nnc2ccccc21)C(=O)OC(C)(C)C	> 100 µM	2	50	
67.8 µM	1.2 µM	60.5 µM				CC(C)(C)OC(=O)NCCCCN(CCCNC(=O)COn1nnc2ccccc21)C(=O)OC(C)(C)C	> 100 µM	1	85	1.6
	0.0021 µM					N=C(N)c1ccc(OCCCCCOc2ccc(C(=N)N)cc2)cc1 [PENTAMIDINE]	> 100 µM			
